# Assays:
# PC-3 [1] = test: Induction of apoptosis in human PC3 cells assessed as early apoptotic cells at 10 uM after 24 hrs by annexin V/propidium iodide staining-based flow cytometry (reference value: 5.7%); format: functional
# Procedure, shortened: (§1)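 Phosphatidylserine exposure in PC-3 cells after 24 h at 0, 5, 10, 20 or 30 μM, by Alexa Fluor 488 annexin V/PI double staining and flow cytometry; early apoptotic = AV+/PI−, late apoptotic or dead = AV+/PI+.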
# [2] = Induction of apoptosis in human PC3 cells assessed as upregulation of caspase3 level after 24 hrs by Western blotting analysis; format: functional, cell-based; conditions: PC-3
# Procedure, shortened: (§2)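 PC-3 cells exposed for 24 h to 0, 1, 5, 10, 20 or 30 μM; Bax, Bcl-2 and activated caspase-3 measured by Western blot, reported as Bax/Bcl-2 value.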
# PC-3 [3] = test: Induction of apoptosis in human PC3 cells assessed as late apoptotic cells at 30 uM after 24 hrs by annexin V/propidium iodide staining-based flow cytometry (reference value: 2.1%); format: functional; procedure, shortened: as §1
# [4] = Cytotoxicity against human PC3 cells after 48 hrs by WST-8 assay; format: functional, cell-based; conditions: PC-3, 48 h
# PC-3 [5] = test: Induction of apoptosis in human PC3 cells assessed as early apoptotic cells at 5 uM after 24 hrs by annexin V/propidium iodide staining-based flow cytometry (reference value: 5.7%); format: functional; procedure, shortened: as §1
# PC-3 [6] = test: Induction of apoptosis in human PC3 cells assessed as early apoptotic cells at 20 uM after 24 hrs by annexin V/propidium iodide staining-based flow cytometry (reference value: 5.7%); format: functional; procedure, shortened: as §1
# [7] = Cell cycle arrest in human PC3 cells assessed as accumulation at G0/G1 phase at 10 uM after 24 hrs by propidium iodide staining-based flow cytometry (reference value: 39.20%); format: functional; conditions: PC-3
# Procedure, shortened: (§3)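 PC-3 cells given compound at 5, 10, 15, 20 or 30 μM, or 0.1% DMSO vehicle, for 24 h; stained with propidium iodide and analysed by flow cytometry for G0/G1, S and G2/M fractions.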
# [8] = Induction of apoptosis in human PC3 cells assessed as upregulation of Bcl2 expression after 24 hrs by Western blotting analysis; format: functional, cell-based; conditions: PC-3, in the assay text read “upregulation of Bax/Bcl2 ratio” for “upregulation of Bcl2 expression”; procedure, shortened: as §2
# PC-3 [9] = test: Induction of apoptosis in human PC3 cells assessed as late apoptotic cells at 20 uM after 24 hrs by annexin V/propidium iodide staining-based flow cytometry (reference value: 2.1%); format: functional; procedure, shortened: as §1
# [10] = Cell cycle arrest in human PC3 cells assessed as accumulation at S phase at 5 uM after 24 hrs by propidium iodide staining-based flow cytometry (reference value: 27.26%); format: functional; conditions: PC-3; procedure, shortened: as §3
# PC-3 [11] = test: Induction of apoptosis in human PC3 cells assessed as total apoptotic cells at 20 uM after 24 hrs by annexin V/propidium iodide staining-based flow cytometry; format: functional; procedure, shortened: as §1
# [12] = Induction of apoptosis in human PC3 cells assessed as upregulation of Bax expression after 24 hrs by Western blotting analysis; format: functional, cell-based; conditions: PC-3; procedure, shortened: as §2
# [13] = target: T1, Alpha-1A adrenergic receptor (Rattus norvegicus, UniProt P43140); test: Antagonist activity at Sprague-Dawley rat prostatic vas deferens adrenergic alpha-1A receptor after 20 mins; conditions: read-out: pA2 (converted)
# T1 sequence (P43140 whole entry): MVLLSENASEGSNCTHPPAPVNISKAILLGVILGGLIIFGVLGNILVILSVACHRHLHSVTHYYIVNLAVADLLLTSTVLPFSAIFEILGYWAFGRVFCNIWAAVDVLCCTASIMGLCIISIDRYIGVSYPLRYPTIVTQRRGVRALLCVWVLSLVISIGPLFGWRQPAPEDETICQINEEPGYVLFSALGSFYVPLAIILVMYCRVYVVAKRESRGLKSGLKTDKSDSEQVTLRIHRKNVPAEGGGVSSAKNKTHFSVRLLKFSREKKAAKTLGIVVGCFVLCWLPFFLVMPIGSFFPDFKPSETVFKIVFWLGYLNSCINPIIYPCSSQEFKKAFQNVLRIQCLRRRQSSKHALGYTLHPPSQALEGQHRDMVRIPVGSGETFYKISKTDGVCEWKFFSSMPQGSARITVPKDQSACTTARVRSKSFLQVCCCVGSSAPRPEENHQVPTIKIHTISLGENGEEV
# Procedure, shortened: (§4)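 Isolated rat tissues (prostatic vas deferens, spleen, thoracic aorta) contracted with cumulative norepinephrine; concentration-response curves recorded in presence of increasing antagonist concentrations, antagonism read as rightward curve shift. Mean ± SEM of five to eight separate experiments.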
# Rattus norvegicus [14] = organism: Rattus norvegicus; test: Selectivity ratio for Sprague-Dawley rat prostatic vas deferens adrenergic alpha-1A receptor to Sprague-Dawley rat spleen adrenergic alpha-1B receptor
# LNCaP = test: Cytotoxicity against human LNCAP cells after 48 hrs by WST-8 assay; format: functional, cell-based
# [15] = Cell cycle arrest in human PC3 cells assessed as accumulation at G2/M phase at 20 uM after 24 hrs by propidium iodide staining-based flow cytometry (reference value: 33.04%); format: functional; conditions: PC-3; procedure, shortened: as §3
# [16] = target: T2, Alpha-1D adrenergic receptor (Rattus norvegicus, UniProt P23944); test: Antagonist activity at Sprague-Dawley rat thoracic aorta adrenergic alpha-1D receptor after 20 mins; conditions: read-out: pA2 (converted); procedure, shortened: as §4
# T2 sequence (P23944 whole entry): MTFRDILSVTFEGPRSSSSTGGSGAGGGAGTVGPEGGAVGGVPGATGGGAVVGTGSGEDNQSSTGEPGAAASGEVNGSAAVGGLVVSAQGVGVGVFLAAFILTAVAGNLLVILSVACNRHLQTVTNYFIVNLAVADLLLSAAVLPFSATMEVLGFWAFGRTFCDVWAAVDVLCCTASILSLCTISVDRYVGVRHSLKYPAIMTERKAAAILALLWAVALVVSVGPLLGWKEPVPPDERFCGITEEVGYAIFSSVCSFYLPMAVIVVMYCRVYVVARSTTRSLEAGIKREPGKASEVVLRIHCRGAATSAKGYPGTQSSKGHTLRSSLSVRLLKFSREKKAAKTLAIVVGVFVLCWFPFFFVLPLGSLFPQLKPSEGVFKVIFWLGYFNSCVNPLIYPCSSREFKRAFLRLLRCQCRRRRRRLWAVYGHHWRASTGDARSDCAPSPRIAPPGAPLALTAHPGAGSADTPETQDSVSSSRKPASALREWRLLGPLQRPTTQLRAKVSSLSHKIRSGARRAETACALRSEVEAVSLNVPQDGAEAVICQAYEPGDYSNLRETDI
# Rattus norvegicus [17] = organism: Rattus norvegicus; test: Selectivity ratio for Sprague-Dawley rat thoracic aorta adrenergic alpha-1D receptor to Sprague-Dawley rat spleen adrenergic alpha-1B receptor; format: tissue-based
# [18] = Cell cycle arrest in human PC3 cells assessed as accumulation at G2/M phase at 15 uM after 24 hrs by propidium iodide staining-based flow cytometry (reference value: 33.04%); format: functional; conditions: PC-3; procedure, shortened: as §3
# [19] = Cell cycle arrest in human PC3 cells assessed as accumulation at G2/M phase at 5 uM after 24 hrs by propidium iodide staining-based flow cytometry (reference value: 33.04%); format: functional; conditions: PC-3; procedure, shortened: as §3
# [20] = Cell cycle arrest in human PC3 cells assessed as accumulation at S phase at 20 uM after 24 hrs by propidium iodide staining-based flow cytometry (reference value: 27.26%); format: functional; conditions: PC-3; procedure, shortened: as §3
# Rattus norvegicus [21] = organism: Rattus norvegicus; test: Selectivity ratio for Sprague-Dawley rat thoracic aorta adrenergic alpha-1D receptor to Sprague-Dawley rat prostatic vas deferens adrenergic alpha-1A receptor
smiles,measurement,setting,value
COc1ccccc1N1CCN(CCCNC(=O)c2cc3ccccc3n2Cc2ccccc2)CC1,Activity,PC-3 [1],41.9%
same,Activity,[2],Dose-dependent effect
same,Activity,PC-3 [3],32.6%
same,IC50,[4],15.7 µM
same,Activity,PC-3 [5],20.2%
same,Activity,PC-3 [6],44.9%
same,Activity,[7],58.5%
same,Activity,[8],Dose-dependent effect
same,Activity,PC-3 [9],17.8%
same,Activity,[10],23.7%
same,Activity,PC-3 [11],62.7%
same,Activity,[12],Dose-dependent effect
same,Kb,[13],0.00741 µM
same,Ratio,Rattus norvegicus [14],19.1
same,IC50,LNCaP,25.5 µM
same,Activity,[15],16.2%
same,Kb,[16],0.00275 µM
same,Ratio,Rattus norvegicus [17],47.9
same,Activity,[18],14.9%
same,Activity,[19],33.5%
same,Activity,[20],22.2%
same,Ratio,Rattus norvegicus [21],2.6

# Reference: ChEMBL document CHEMBL3414528, “Novel naftopidil-related derivatives and their biological effects as alpha1-adrenoceptors antagonists and antiproliferative agents” (Eur J Med Chem, 2015)
